Assay results taken from ChEMBL document CHEMBL1158122, “Anti-inflammatory, anti-tumor-promoting, and cytotoxic activities of constituents of marigold (Calendula officinalis) flowers” (J Nat Prod, 2006).

What was measured:
Raji [1] = assay: Inhibition of TPA-induced EBV-early antigen activation in human Raji cells at 500 molar ratio relative to TPA; assay type: cell-based; parameters: scale not given: the % may be the effect or the level left; conditions: human gammaherpesvirus 4
[2] = Inhibition of TPA-induced EBV-early antigen activation in human Raji cells relative to TPA; assay type: cell-based, human gammaherpesvirus 4
Raji [3] = assay: Inhibition of TPA-induced EBV-early antigen activation in human Raji cells at 100 molar ratio relative to TPA; assay type: cell-based; parameters: scale not given: the % may be the effect or the level left; conditions: human gammaherpesvirus 4
Raji [4] = assay: Inhibition of TPA-induced EBV-early antigen activation in human Raji cells at 10 molar ratio relative to TPA; assay type: cell-based; parameters: scale not given: the % may be the effect or the level left; conditions: human gammaherpesvirus 4
[5] = Cytotoxicity against human Raji cells assessed as cell viability at 100 molar ratio; assay type: cell-based; conditions: read-out: Activity
Method in brief: (§1)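 Raji cells were treated with 32 pmol TPA to induce EBV early antigen activation. The test agent was added at 10, 100, 500 or 1000 mol ratio relative to TPA, and Raji cell viability was measured alongside EA activation.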

Raji [6] = assay: Inhibition of TPA-induced EBV-early antigen activation in human Raji cells at 1000 molar ratio relative to TPA; assay type: cell-based; parameters: scale not given: the % may be the effect or the level left; conditions: human gammaherpesvirus 4
[7] = Cytotoxicity against human Raji cells assessed as cell viability at 10 molar ratio; assay type: cell-based; conditions: read-out: Activity; method in brief: as §1
[8] = Cytotoxicity against human Raji cells assessed as cell viability at 500 molar ratio; assay type: cell-based; conditions: read-out: Activity; method in brief: as §1
[9] = Cytotoxicity against human Raji cells assessed as cell viability at 1000 molar ratio; assay type: cell-based; conditions: read-out: Activity; method in brief: as §1
Mus musculus = assay: Antiinflammatory activity against TPA-induced ear edema in mouse; assay type: functional
Method in brief: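 Specific-pathogen-free female ICR mice were housed five per cage at 24 ± 2 °C. Inflammation was induced on the ear with TPA at 1 µg/ear, and the test agent was applied per ear. Ear edema inhibition was expressed as ID50 in mg per ear.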

SMILES | Activity (Raji [1]) [%] | IC50 [2] [molar ratio] | Activity (Raji [3]) [%] | Activity (Raji [4]) [%] | viability at 100 molar ratio [5] [%] | Activity (Raji [6]) [%] | viability at 10 molar ratio [7] [%] | viability at 500 molar ratio [8] [%] | viability at 1000 molar ratio [9] [%] | ID50 (Mus musculus) [mg]
COc1cc(-c2oc3cc(O)cc(O)c3c(=O)c2O[C@@H]2O[C@H](CO[C@@H]3O[C@@H](C)[C@H](O)[C@@H](O)[C@H]3O)[C@@H](O)[C@H](O)[C@H]2O)ccc1O [NARCISSIN] | 62.4 | 585 | 84.3 | 100 | > 80 | 16.3 | > 80 | > 80 | 70 | 
CC1(C)CC[C@]2(C(=O)O[C@@H]3O[C@H](CO)[C@@H](O)[C@H](O)[C@H]3O)CC[C@]3(C)C(=CC[C@@H]4[C@@]5(C)CC[C@H](O[C@@H]6O[C@H](C(=O)O)[C@@H](O)[C@H](O[C@@H]7O[C@H](CO)[C@H](O)[C@H](O)[C@H]7O)[C@H]6O)C(C)(C)[C@@H]5CC[C@]43C)[C@@H]2C1 [CALENDULAGYCOSIDE C] | 51 | 475 | 73.1 | 100 | > 80 | 13.2 | > 80 | > 80 | 70 | 0.2
CCCCOC(=O)[C@H]1O[C@@H](O[C@H]2CC[C@]3(C)[C@H]4CC=C5[C@@H]6CC(C)(C)CC[C@]6(C(=O)O[C@@H]6O[C@H](CO)[C@@H](O)[C@H](O)[C@H]6O)CC[C@@]5(C)[C@]4(C)CC[C@H]3C2(C)C)[C@H](O)[C@@H](O[C@@H]2O[C@H](CO)[C@H](O)[C@H](O)[C@H]2O)[C@@H]1O | 41.5 | 471 | 70.1 | 100 | > 80 | 5.4 | > 80 | > 80 | 70 | 0.06
CC1(C)CC[C@]2(C(=O)O[C@@H]3O[C@H](CO)[C@@H](O)[C@H](O)[C@H]3O)CC[C@]3(C)C(=CC[C@@H]4[C@@]5(C)CC[C@H](O[C@@H]6O[C@H](C(=O)O)[C@@H](O)[C@H](O[C@@H]7O[C@H](CO)[C@H](O)[C@H](O)[C@H]7O)[C@H]6O[C@@H]6O[C@H](CO)[C@@H](O)[C@H](O)[C@H]6O)C(C)(C)[C@@H]5CC[C@]43C)[C@@H]2C1 [CALENDULAGYCOSIDE A] | 52.3 | 484 | 75.3 | 75.3 | > 80 | 15.8 | > 80 | > 80 | 70 | 0.32
CCCCOC(=O)[C@H]1O[C@@H](O[C@H]2CC[C@]3(C)[C@H]4CC=C5[C@@H]6CC(C)(C)CC[C@]6(C(=O)O[C@@H]6O[C@H](CO)[C@@H](O)[C@H](O)[C@H]6O)CC[C@@]5(C)[C@]4(C)CC[C@H]3C2(C)C)[C@H](O[C@@H]2O[C@H](CO)[C@@H](O)[C@H](O)[C@H]2O)[C@@H](O[C@@H]2O[C@H](CO)[C@H](O)[C@H](O)[C@H]2O)[C@@H]1O | 43.2 | 480 | 71.6 | 100 | > 80 | 10.6 | > 80 | > 80 | 70 | 0.06
COC(=O)[C@H]1O[C@@H](O[C@H]2CC[C@]3(C)[C@H]4CC=C5[C@@H]6CC(C)(C)CC[C@]6(C(=O)O[C@@H]6O[C@H](CO)[C@@H](O)[C@H](O)[C@H]6O)CC[C@@]5(C)[C@]4(C)CC[C@H]3C2(C)C)[C@H](O[C@@H]2O[C@H](CO)[C@@H](O)[C@H](O)[C@H]2O)[C@@H](O[C@@H]2O[C@H](CO)[C@H](O)[C@H](O)[C@H]2O)[C@@H]1O | 53.6 | 487 | 77.8 | 100 | > 80 | 16 | > 80 | > 80 | 70 | 0.06
C[C@]12CCC(=O)C=C1CC[C@@H]1[C@@H]2[C@@H](O)C[C@@]2(C)[C@H]1CC[C@]2(O)C(=O)CO [HYDROCORTISONE] |  |  |  |  |  |  |  |  |  | 0.03
COc1cc(-c2oc3cc(O)cc(O)c3c(=O)c2O[C@@H]2O[C@H](CO)[C@@H](O)[C@H](O)[C@H]2O[C@@H]2O[C@@H](C)[C@H](O)[C@@H](O)[C@H]2O)ccc1O | 60 | 574 | 81.1 | 100 | > 80 | 14.1 | > 80 | > 80 | 70 | 
COC(=O)[C@H]1O[C@@H](O[C@H]2CC[C@]3(C)[C@H]4CC=C5[C@@H]6CC(C)(C)CC[C@]6(C(=O)O[C@@H]6O[C@H](CO)[C@@H](O)[C@H](O)[C@H]6O)CC[C@@]5(C)[C@]4(C)CC[C@H]3C2(C)C)[C@H](O)[C@@H](O[C@@H]2O[C@H](CO)[C@H](O)[C@H](O)[C@H]2O)[C@@H]1O | 52.1 | 480 | 74.3 | 100 | > 80 | 14.4 | > 80 | > 80 | 70 | 0.1
O=c1c(O[C@@H]2O[C@H](CO)[C@@H](O)[C@H](O)[C@H]2O)c(-c2ccc(O)c(O)c2)oc2cc(O)cc(O)c12 [ISOQUERCETIN] | 58 | 570 | 78.5 | 100 | > 80 | 14.1 | > 80 | > 80 | 70 | 
CC1=C(/C=C/C(C)=C/C=C/C(C)=C/C=C/C=C(C)/C=C/C=C(C)/C=C/C2=C(C)CCCC2(C)C)C(C)(C)CCC1 [BETA CAROTENE] |  | 397 |  | 100 | > 80 | 8.6 | > 80 | > 80 |  | 
C[C@@H]1O[C@@H](OC[C@H]2O[C@@H](Oc3c(-c4ccc(O)c(O)c4)oc4cc(O)cc(O)c4c3=O)[C@H](O)[C@@H](O)[C@@H]2O)[C@H](O)[C@H](O)[C@H]1O [RUTIN] |  | 578 |  | 100 | > 80 |  | > 80 | > 80 | 70 | 
COc1cc(-c2oc3cc(O)cc(O)c3c(=O)c2O[C@@H]2O[C@H](CO[C@@H]3O[C@@H](C)[C@H](O)[C@@H](O)[C@H]3O)[C@@H](O)[C@H](O)[C@H]2O[C@@H]2O[C@@H](C)[C@H](O)[C@@H](O)[C@H]2O)ccc1O | 64.8 | 592 | 86 | 100 | > 80 | 19.6 | > 80 | > 80 | 70 | 
COc1ccc2c(c1)c(CC(=O)O)c(C)n2C(=O)c1ccc(Cl)cc1 [INDOMETHACIN] |  |  |  |  |  |  |  |  |  | 0.3
